Values joined by “and” are separate entries in the source; they are usually repeats but may differ in a detail not shown here. Identical values can stand only once.
Experiments:
[1] = Solubility and precipitation in aqueous solution / NMR samples during titration
[2] = test system: cNTnC(WT)·Ca^2+; conditions: WT isoform; cited from earlier work
[3] = target: cNTnC(C35S/C84S)·Ca^2+ (Homo sapiens, UniProt P63316, C35S/C84S); assay: 2D 1H-15N HSQC NMR titration of cNTnC; type: binding
[4] = target: cTnC·3Ca^2+·cTnI34−71·cTnI128−163; conditions: cited from earlier work
[5] = target: cNTnC(C35S/C84S)·Ca^2+·cTnI144−163 (Homo sapiens, UniProt P19429+P63316, C35S/C84S); type: binding; conditions: for drug-induced backbone amide chemical shift changes: 1.0 mM cNTnC(C35S/C84S), […] cTnI144−163, Figure 6; for Kd: global fit of HSQC chemical shift changes, pH 6.7, 30 °C; for chemical shift changes on titration (in words): 100 mM stock added to the NMR sample
cNTnC(C35S/C84S)·Ca^2+·cTnI144−163, sequence (P19429 145-164, other chains not shown): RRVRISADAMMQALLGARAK

[6] = target: cNTnC(C35S/C84S)·Ca^2+·cTnI147−163 (Homo sapiens, UniProt P19429+P63316, C35S/C84S); type: binding; conditions: for chemical shift changes on titration (in words): 100 mM stock added to the NMR sample
[7] = target: cTnI147−163 (Homo sapiens, UniProt P19429); assay: 1D 1H NMR titration of levosimendan into free cTnI147−163 peptide; type: binding; conditions: data not shown
Outline: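 Test compound stocks were made fresh in DMSO-d6 for every titration and shielded from light; concentrations were determined gravimetrically. […] 1D 1H spectra were recorded at 500 MHz.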

[8] = target: cTnC·3Ca^2+·cTnI32−79·cTnI128−180; conditions: cited from earlier work
[9] = target: cTnI144−163 (Homo sapiens, UniProt P19429); assay: 1D 1H NMR titration of levosimendan into free cTnI144−163 peptide; type: binding; conditions: data not shown
[10] = test system: perfused hearts; conditions: cited from earlier work
[11] = test system: skinned muscle fibers; conditions: cited from earlier work
[12] = target: sTnC·4Ca^2+·sTnI1−182·sTnT156−262; conditions: cited from earlier work

Molecule: Ac-RISADAMMQALLGARAK-NH2 [cTnI147−163]
- solubility in aqueous solution (in words) [1]: highly soluble in aqueous solution
- stoichiometry of binding [2]: 1/1
- stoichiometry of binding ([3]; C35S/C84S isoform): 1/1
- equiv of peptide required to saturate the protein ([3]; solid peptide added, pH 6.7): 3−3.5 equiv

Molecule: NCCCCCCNS(=O)(=O)c1cccc2c(Cl)cccc12 [W7, N-(6-aminohexyl)-5-chloro-1-naphthalenesulfonamide]
- Kd [4]: ~0.5 mM

Molecule: CC1CC(=O)NN=C1c1ccc(N)cc1 (stereo not drawn) [AMDP, 6-(4-aminophenyl)-5-methyl-4,5-dihydro-3(2H)-pyridazinone]
- solubility in aqueous solution (in words) [1]: highly soluble in aqueous solution
- drug-induced backbone amide chemical shift changes [5]: ≤ 20 Hz
- Kd [5]: 1.5 mM and ~1.5 mM
- Kd [6]: 6.5 mM

Molecule: C[C@@H]1CC(=O)NN=C1c1ccc(NN=C(C#N)C#N)cc1 [levosimendan, (−)-[4-(1,4,5,6-tetrahydro-4-methyl-6-oxo-3-pyridazinyl)phenyl]hydrozonopropanedinitrile]
- chemical shift change of the peptide in the presence of drug (in words) [7]: no chemical shift change
- Kd [8]: ≥ 0.2 mM
- chemical shift change of the peptide in the presence of drug (in words) [9]: no chemical shift change
- lowest concentration with multiple effects [10]: 0.3 µM
- solubility in aqueous solution (in words) [1]: insoluble in aqueous solution
- concentration of maximal effect [11]: 10 µM

Molecule: CC1CC(=O)NN=C1c1ccc(-n2ccnc2)cc1 (stereo not drawn) [CI-930, 4,5-dihydro-6-[4-(1-imidazol-1-yl)phenyl]-5-methyl-4,5-dihydro-3(2H)-pyridazinone]
- drug-induced backbone amide chemical shift changes [5]: ≤ 20 Hz
- Kd [5]: 2.65 mM
- Kd [6]: 11 mM

Molecule: COc1ccc(C2=NNC(=O)CC2)cc1 [MPDP, 6-(4-methoxyphenyl)-4,5-dihydro-3(2H)-pyridazinone]
- chemical shift changes on titration (in words) [5]: No chemical shift changes were observed
- chemical shift changes on titration (in words) [6]: No chemical shift changes were observed

Molecule: CC1CC(=O)NN=C1c1ccc(Cl)cc1 (stereo not drawn) [CMDP, 6-(4-chlorophenyl)-5-methyl-4,5-dihydro-3(2H)-pyridazinone]
- drug-induced backbone amide chemical shift changes [5]: ≤ 60 Hz

Molecule: CC(C)(C)CC(C)(C)c1ccc(OCCOCCOCCOCCO)cc1 [anapoe, 2-[2-(2-{2-[4-(1,1,3,3-tetramethylbutyl)phenoxy]ethoxy}ethoxy)ethoxy]ethanol]
- Kd [12]: ~0.64 mM

Molecule: O=C1CCC(c2ccc(-n3ccnc3)cc2)=NN1 [imazodan, 4,5-dihydro-6-[4-(1-imidazol-1-yl)phenyl]-3(2H)-pyridazinone]
- chemical shift changes on titration (in words) [5]: No chemical shift changes were observed
- chemical shift changes on titration (in words) [6]: No chemical shift changes were observed
